For one series, the system named is SU-DHL-5. As to the kind of experiment: Antiproliferative activity against human SU-DHL-5 cells assessed as reduction in cell viability at 10 uM by CellTiter-Glo luminescent cell viability assay relative to idelalisib. Format: functional. The method in brief: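 Cells were seeded at 5x10^4 per well and exposed to the compound at a single concentration: 10 μM for SUDHL-5 and 20 μM for MOLT-4. CellTiter-Glo reagent was added 1:1, mixed for 2 min to lyse the cells, and held 10 min at room temperature before reading luminescence. Readings were background-subtracted and normalized to control wells.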

A further series is filed under the species Homo sapiens. As to the kind of experiment: Selectivity ratio of IC50 for recombinant human full length His-tagged p110gamma expressed in baculovirus expression system to IC50 for recombinant human full length His-tagged p110delta/p85alpha expressed in baculovirus expression system.
The target of series [1] is Phosphatidylinositol 4,5-bisphosphate 3-kinase catalytic subunit beta isoform (Homo sapiens, UniProt P42338). As to the kind of experiment: Inhibition of recombinant human full length His-tagged p110beta expressed in baculovirus expression system measured after 60 mins in presence of ATP by ATP-competitive binding assay. The method in brief:
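SelectScreen ATP-competitive assay using 10-point titration with 1 μM top final compound concentration. Kinase, substrate and ATP mixed in 30 mM HEPES buffer and reacted 60 min. IC50 taken as the mean of three independent experiments.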

Series [2] can be described thus: Half life in Sprague-Dawley rat at 1 mg/kg, po measured for 24 hrs by LC-MS/MS analysis. It counts as ADME, organism-based. The conditions noted are these: in vivo. The method in brief:
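Sprague-Dawley rats dosed orally at 1 or 3 mg/kg, three animals per group. Blood sampled at 0.25, 0.5, 1, 2, 4, 8 and 24 h post-dose. Plasma separated by centrifugation, extracted and quantified by LC-MS/MS. PK parameters (Cmax, AUClast, Tmax, t1/2) derived by non-compartmental software.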

The structures appear in SMILES notation. pIC50: −log10 of the molar value.

Chain of Phosphatidylinositol 4,5-bisphosphate 3-kinase catalytic subunit beta isoform (P42338 whole entry, canonical isoform): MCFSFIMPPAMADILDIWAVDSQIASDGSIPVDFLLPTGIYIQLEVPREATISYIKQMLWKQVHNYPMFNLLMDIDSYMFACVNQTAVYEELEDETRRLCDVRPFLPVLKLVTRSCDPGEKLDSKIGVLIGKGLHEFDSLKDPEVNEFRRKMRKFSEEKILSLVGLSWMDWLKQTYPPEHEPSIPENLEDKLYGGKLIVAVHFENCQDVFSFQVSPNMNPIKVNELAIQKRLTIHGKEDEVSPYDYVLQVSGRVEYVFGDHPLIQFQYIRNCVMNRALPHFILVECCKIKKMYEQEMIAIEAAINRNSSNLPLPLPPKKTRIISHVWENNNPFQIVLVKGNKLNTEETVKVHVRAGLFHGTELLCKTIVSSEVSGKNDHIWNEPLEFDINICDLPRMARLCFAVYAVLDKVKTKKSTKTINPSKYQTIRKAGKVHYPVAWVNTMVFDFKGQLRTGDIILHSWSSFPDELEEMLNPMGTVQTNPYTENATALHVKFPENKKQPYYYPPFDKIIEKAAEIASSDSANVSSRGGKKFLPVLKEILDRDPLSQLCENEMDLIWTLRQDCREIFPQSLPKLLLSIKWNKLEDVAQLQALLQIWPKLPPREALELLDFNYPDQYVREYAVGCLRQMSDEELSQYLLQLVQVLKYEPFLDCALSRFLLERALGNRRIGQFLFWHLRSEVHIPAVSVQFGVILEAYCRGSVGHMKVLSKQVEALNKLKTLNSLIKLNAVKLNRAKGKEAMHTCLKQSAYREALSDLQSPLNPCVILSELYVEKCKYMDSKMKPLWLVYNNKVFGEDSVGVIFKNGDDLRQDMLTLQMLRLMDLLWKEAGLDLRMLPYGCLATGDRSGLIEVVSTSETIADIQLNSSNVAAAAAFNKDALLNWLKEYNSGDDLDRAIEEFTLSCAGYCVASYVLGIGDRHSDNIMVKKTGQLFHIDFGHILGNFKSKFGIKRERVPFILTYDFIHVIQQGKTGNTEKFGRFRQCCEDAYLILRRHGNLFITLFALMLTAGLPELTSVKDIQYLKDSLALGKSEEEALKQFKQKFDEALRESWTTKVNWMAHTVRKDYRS

As for `Cc1cccc2nc([C@@H](Nc3ncnc4nc[nH]c34)C3CC3)n(-c3ccccc3)c(=O)c12`, the “fold change (FC)” value in the series on SU-DHL-5 worked out at 5. Further, the Ratio IC50 in the series listed under Homo sapiens was found to be 95.5.
`O=c1c2c(F)cccc2nc([C@@H](Nc2ncnc3nc[nH]c23)C2CC2)n1-c1ccccc1`: in series [1], the pIC50 was 6.70. In series [2], the half-life was 10.2 h.

(Values after ChEMBL document CHEMBL4834477, “Synthesis and biological evaluation of novel purinyl quinazolinone derivatives as PI3Kδ-specific inhibitors for the treatment of hematologic malignancies” (Bioorg Med Chem, 2021).)
